{"source": "ChEMBL document CHEMBL4270544", "about": "“Design, synthesis and biological evaluation of a novel tubulin inhibitor 7a3 targeting the colchicine binding site” (Eur J Med Chem, 2018)", "key": {"Mus musculus [1]": {"tested_on": "Mus musculus", "assay": "Area under the first moment curve (0 to infinity) in C57 mouse at 50 mg/kg, ip administered as single dose by LC-MS/MS analysis", "format": "ADME, organism-based", "details": "in vivo", "procedure,_shortened": "(§1)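 Male C57 mice, one intraperitoneal dose. Blood drawn from submaxillary vein at 0, 5, 15, 30 min and 1, 2, 4, 8, 12, 24 h. Plasma measured by LC/MS/MS in MRM mode with CA-4 as internal standard. Calibration by weighted linear regression over 0.01–500 ng/mL. Parameters obtained by non-compartmental analysis.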"}, "SK-OV-3 [2]": {"tested_on": "SK-OV-3", "assay": "Induction of apoptosis in human SKOV3 cells assessed as early apoptotic cells at 160 nM after 48 hrs by Annexin-V-FITC/propidium iodide staining based flow cytometry (reference value: 0.97%)", "format": "functional"}, "Mus musculus [3]": {"tested_on": "Mus musculus", "assay": "Toxicity in Balb/c mouse xenografted with human SKOV3 cells assessed as pathological changes in spleen at 50 mg/kg, ip administered every two days for three times by hematoxylin and eosin staining based assay", "format": "organism-based", "details": "in vivo", "procedure,_shortened": "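Six-week-old Balb/c nude mice received subcutaneous SK-OV-3 cells in the back. At ~200 mm3 tumour size they were randomized to vehicle or drug groups, six per group. Drug was given in 5% (v/v) DMSO/olive oil, intraperitoneally, every two days for three doses. Heart, liver, spleen, lung and kidney were collected and examined by H&E staining.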"}, "SK-OV-3 [4]": {"tested_on": "SK-OV-3", "assay": "Cell cycle arrest in human SKOV3 cells assessed as accumulation at G0/G1 phase at 40 nM after 24 hrs by propidium iodide staining based flow cytometry (reference value: 67.79%)", "format": "functional", "procedure,_shortened": "(§2)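 SK-OV-3 cells exposed to 40, 80 or 160 nM for 24 h, with untreated cells as control. Stained with PI and analysed by flow cytometry for phase distribution. Mean ± SEM of three independent experiments; t-test against control.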"}, "SK-OV-3 [5]": {"tested_on": "SK-OV-3", "assay": "Cell cycle arrest in human SKOV3 cells assessed as accumulation at S phase at 160 nM after 24 hrs by propidium iodide staining based flow cytometry (reference value: 18.09%)", "format": "functional", "procedure,_shortened": "as §2"}, "Mus musculus [6]": {"tested_on": "Mus musculus", "assay": "Toxicity in Balb/c mouse xenografted with human SKOV3 cells assessed as pathological changes in heart at 50 mg/kg, ip administered every two days for three times by hematoxylin and eosin staining based assay", "format": "organism-based", "details": "in vivo", "procedure,_shortened": "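In SK-OV-3 xenografted Balb/c nude mice dosed 50 mg/kg intraperitoneally in 5% DMSO/olive oil every two days, three times, organs were collected and examined after H&E staining.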"}, "Bos taurus [7]": {"organism": "Bos taurus", "assay": "Inhibition of bovine MAP-rich tubulin polymerization at 2.5 uM measured every 1 min for 30 mins relative to control", "procedure,_shortened": "(§3)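 Purified tubulin polymerization followed at 37 °C by absorbance at 340 nm, read every 1 min for 30 min. Test concentrations 2.5, 10 and 40 µM. CA-4 at 10 µM served as positive control and DMSO (1%, v/v) as vehicle. Polymerization is expressed relative to the vehicle group.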"}, "SK-OV-3 [8]": {"tested_on": "SK-OV-3", "assay": "Cell cycle arrest in human SKOV3 cells assessed as accumulation at S phase at 80 nM after 24 hrs by propidium iodide staining based flow cytometry (reference value: 18.09%)", "format": "functional", "procedure,_shortened": "as §2"}, "[9]": {"assay": "AUC (0 to infinity) in C57 mouse at 50 mg/kg, ip administered as single dose by LC-MS/MS analysis", "format": "ADME, organism-based", "parameters": "dose 50 mg/kg, time infinity, route intraperitoneal", "details": "in vivo", "procedure,_shortened": "as §1"}, "SK-OV-3 [10]": {"tested_on": "SK-OV-3", "assay": "Induction of apoptosis in human SKOV3 cells assessed as necrotic cells at 40 nM after 48 hrs by Annexin-V-FITC/propidium iodide staining based flow cytometry (reference value: 0.67%)", "format": "functional"}, "SK-OV-3 [11]": {"tested_on": "SK-OV-3", "assay": "Cell cycle arrest in human SKOV3 cells assessed as accumulation at G0/G1 phase at 80 nM after 24 hrs by propidium iodide staining based flow cytometry (reference value: 67.79%)", "format": "functional", "procedure,_shortened": "as §2"}, "SK-OV-3 [12]": {"tested_on": "SK-OV-3", "assay": "Induction of apoptosis in human SKOV3 cells assessed as early apoptotic cells at 80 nM after 48 hrs by Annexin-V-FITC/propidium iodide staining based flow cytometry (reference value: 0.97%)", "format": "functional"}, "Bos taurus [13]": {"organism": "Bos taurus", "assay": "Inhibition of bovine MAP-rich tubulin polymerization at 40 uM measured every 1 min for 30 mins relative to control", "procedure,_shortened": "as §3"}, "SK-OV-3 [14]": {"tested_on": "SK-OV-3", "assay": "Induction of apoptosis in human SKOV3 cells assessed as necrotic cells at 160 nM after 48 hrs by Annexin-V-FITC/propidium iodide staining based flow cytometry (reference value: 0.67%)", "format": "functional"}, "Bos taurus [15]": {"organism": "Bos taurus", "assay": "Inhibition of bovine MAP-rich tubulin polymerization measured every 1 min for 30 mins", "procedure,_shortened": "as §3"}, "A549": {"tested_on": "A549", "assay": "Antiproliferative activity against human A549 cells after 72 hrs by CCK8 assay", "format": "functional, cell-based", "details": "A549, 72 h", "procedure,_shortened": "(§4)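 CCK-8 proliferation assay with CA-4 as positive control. IC50 is the concentration giving 50% inhibition of proliferation. Mean ± SEM from three independent experiments.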"}, "SK-OV-3 [16]": {"tested_on": "SK-OV-3", "assay": "Induction of apoptosis in human SKOV3 cells assessed as late apoptotic cells at 160 nM after 48 hrs by Annexin-V-FITC/propidium iodide staining based flow cytometry (reference value: 3.93%)", "format": "functional"}, "[17]": {"assay": "AUC (0 to 24 hrs) in C57 mouse at 50 mg/kg, ip administered as single dose by LC-MS/MS analysis", "format": "ADME, organism-based", "parameters": "dose 50 mg/kg, time < 24 hr, route intraperitoneal", "details": "in vivo", "procedure,_shortened": "as §1"}, "SK-OV-3 [18]": {"tested_on": "SK-OV-3", "assay": "Antiproliferative activity against human SKOV3 cells after 72 hrs by CCK8 assay", "format": "functional, cell-based", "details": "SK-OV-3, 72 h", "procedure,_shortened": "as §4"}, "SK-OV-3 [19]": {"tested_on": "SK-OV-3", "assay": "Antitumor activity against human SKOV3 cells xenografted in Balb/c mouse assessed as reduction in tumor growth at 50 mg/kg, ip administered every two days for three times measured every 3 to 4 days relative to control", "format": "functional", "parameters": "scale not given: the % may be the effect or the level left", "procedure,_shortened": "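Six-week-old Balb/c nude mice given subcutaneous SK-OV-3 cells in the back. Randomised into three groups at about 200 mm3 tumour size. Dosed 50 mg/kg intraperitoneally in 5% DMSO/olive oil every two days, three times; vehicle group as control. Tumour volume and body weight tracked; six animals per group, mean ± SEM, t-test.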"}, "SK-OV-3 [20]": {"tested_on": "SK-OV-3", "assay": "Induction of apoptosis in human SKOV3 cells assessed as live cells at 80 nM after 48 hrs by Annexin-V-FITC/propidium iodide staining based flow cytometry (reference value: 94.43%)", "format": "functional"}, "MCF7": {"tested_on": "MCF7", "assay": "Antiproliferative activity against human MCF7 cells after 72 hrs by CCK8 assay", "format": "functional, cell-based", "details": "MCF7, 72 h", "procedure,_shortened": "as §4"}, "SK-OV-3 [21]": {"tested_on": "SK-OV-3", "assay": "Cell cycle arrest in human SKOV3 cells assessed as accumulation at G2/M phase at 40 nM after 24 hrs by propidium iodide staining based flow cytometry (reference value: 24.99%)", "format": "functional", "procedure,_shortened": "as §2"}, "SK-OV-3 [22]": {"tested_on": "SK-OV-3", "assay": "Induction of apoptosis in human SKOV3 cells assessed as late apoptotic cells at 40 nM after 48 hrs by Annexin-V-FITC/propidium iodide staining based flow cytometry (reference value: 3.93%)", "format": "functional"}, "[23]": {"assay": "Tmax in C57 mouse at 50 mg/kg, ip administered as single dose by LC-MS/MS analysis", "format": "ADME, organism-based", "details": "in vivo", "procedure,_shortened": "as §1"}, "SK-OV-3 [24]": {"tested_on": "SK-OV-3", "assay": "Inhibition of tubulin assembly in human SKOV3 cells assessed as abnormal mitotic spindle formation at 10 to 1000 nM after 24 hrs by DAPI staining based immunofluorescence microscopic method", "format": "functional, cell-based", "procedure,_shortened": "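SK-OV-3 cells exposed to DMSO or 10, 100 or 1000 nM for 24 h. Fixed in methanol, stained with FITC anti-β-tubulin antibody, counterstained with DAPI, and imaged by confocal microscopy.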"}, "Bos taurus [25]": {"organism": "Bos taurus", "assay": "Inhibition of bovine MAP-rich tubulin polymerization at 10 uM measured every 1 min for 30 mins relative to control", "procedure,_shortened": "as §3"}, "SK-OV-3 [26]": {"tested_on": "SK-OV-3", "assay": "Induction of apoptosis in human SKOV3 cells assessed as live cells at 160 nM after 48 hrs by Annexin-V-FITC/propidium iodide staining based flow cytometry (reference value: 94.43%)", "format": "functional"}}, "note": "Calls of active or inactive are those of the source. The rule behind the calls is not given here.", "data": [{"smiles": "CCOc1ccc(-c2cn(C)nc2-c2cc(OC)c(OC)c(OC)c2)cc1", "values": [{"measurement": "AUMC", "setting": "Mus musculus [1]", "value": 1785, "unit": "hr.hr.ng/ml"}, {"measurement": "Activity", "setting": "SK-OV-3 [2]", "value": 9.46, "unit": "%"}, {"measurement": "Activity", "setting": "Mus musculus [3]", "value": "Non-Toxic"}, {"measurement": "Activity", "setting": "SK-OV-3 [4]", "value": 54.42, "unit": "%"}, {"measurement": "Activity", "setting": "SK-OV-3 [5]", "value": 26.16, "unit": "%"}, {"measurement": "Activity", "setting": "Mus musculus [6]", "value": "Non-Toxic"}, {"measurement": "inhibition", "setting": "Bos taurus [7]", "value": 30.5, "unit": "%"}, {"measurement": "Activity", "setting": "SK-OV-3 [8]", "value": 24.15, "unit": "%"}, {"measurement": "AUC(0-inf)", "setting": "[9]", "value": 1170, "unit": "ng·h/mL"}, {"measurement": "Activity", "setting": "SK-OV-3 [10]", "value": 0.97, "unit": "%"}, {"measurement": "Activity", "setting": "SK-OV-3 [11]", "value": 41.2, "unit": "%"}, {"measurement": "Activity", "setting": "SK-OV-3 [12]", "value": 5.05, "unit": "%"}, {"measurement": "inhibition", "setting": "Bos taurus [13]", "value": 85.3, "unit": "%"}, {"measurement": "Activity", "setting": "SK-OV-3 [14]", "value": 1.28, "unit": "%"}, {"measurement": "inhibition", "setting": "Bos taurus [15]", "value": "Dose-dependent effect"}, {"measurement": "IC50", "setting": "A549", "value": 67, "unit": "nM"}, {"measurement": "Activity", "setting": "SK-OV-3 [16]", "value": 47.36, "unit": "%"}, {"measurement": "AUC(0-t) at 24 h", "setting": "[17]", "value": 1140, "unit": "ng·h/mL"}, {"measurement": "IC50", "setting": "SK-OV-3 [18]", "value": 17, "unit": "nM"}, {"measurement": "Activity", "setting": "SK-OV-3 [19]", "value": 62.8, "unit": "%"}, {"measurement": "Activity", "setting": "SK-OV-3 [20]", "value": 73.56, "unit": "%"}, {"measurement": "IC50", "setting": "MCF7", "value": 35.4, "unit": "nM"}, {"measurement": "Activity", "setting": "SK-OV-3 [21]", "value": 24.6, "unit": "%"}, {"measurement": "Activity", "setting": "SK-OV-3 [22]", "value": 6.65, "unit": "%"}, {"measurement": "Tmax", "setting": "[23]", "value": 15, "unit": "min"}, {"measurement": "inhibition", "setting": "SK-OV-3 [24]", "value": "Active"}, {"measurement": "inhibition", "setting": "Bos taurus [25]", "value": 60.4, "unit": "%"}, {"measurement": "Activity", "setting": "SK-OV-3 [26]", "value": 41.9, "unit": "%"}]}]}
